According to ChEMBL document CHEMBL3414437, “Synthesis of CDDO-amino acid-nitric oxide donor trihybrids as potential antitumor agents against both drug-sensitive and drug-resistant colon cancer” (J Med Chem, 2015):
Calls of active or inactive are those of the source. The calls are words filed in the database; no cut-off is given here.

Legend:
[1] = Antiproliferative activity against 5-FU resistant human HCT8 cells assessed as inhibition of cell proliferation after 72 hrs by MTT assay; type: functional, cell-based; conditions: HCT-8, 72 h
Method in brief: (§1)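 Cells (1.0 × 10^4/well) grown overnight in DMEM with 10% FBS. Treated in triplicate with eight concentrations ([…]) of compound from DMSO stock, final DMSO <0.4%, for 72 h. MTT added for the last 4 h, formazan dissolved in DMSO, read at 570 nm. Inhibition = (Acontrol−Atreated)/Acontrol. IC50 given as mean ± SD of three independent experiments.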

[2] = Antiproliferative activity against human HCT8 cells assessed as inhibition of cell proliferation at 1 uM after 72 hrs by MTT assay; type: functional; conditions: HCT-8, 72 h, read-out: GI
Method in brief: (§2)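 Cells grown in DMEM with 10% FBS and exposed to compound at 1 µM for 72 h. Proliferation measured by MTT at 570 nm and expressed as % inhibition versus untreated cells. Mean ± SD of three independent experiments.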

[3] = Antiproliferative activity against human HCT8 cells assessed as inhibition of cell proliferation after 72 hrs by MTT assay; type: functional, cell-based; conditions: HCT-8, 72 h; method in brief: as §1
[4] = Antiproliferative activity against human CCD-841-CoN cells assessed as inhibition of cell proliferation after 72 hrs by MTT assay; type: cell-based; method in brief: as §1
[5] = Antiproliferative activity against 5-FU resistant human HCT8 cells assessed as inhibition of cell proliferation at 1 uM after 72 hrs by MTT assay; type: functional; conditions: HCT-8, 72 h, read-out: GI; method in brief: as §2
HCT-8 [6] = assay: Induction of nitric oxide release in human HCT8 cells at 100 uM incubated for 150 mins by Griess assay; type: functional, cell-based
Method in brief: (§3)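 Cells (1 × 10^6/well) treated in triplicate with compound at 100 µM for 150 min. Lysates mixed with Griess reagent for 10 min at 37 °C and read at 540 nm. Nitrite quantified from a sodium nitrite standard curve; 0.4% DMSO-treated cells served as background. Mean ± SD of three experiments.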

CCD-841CoN = assay: Induction of nitric oxide release in human CCD-841-CoN cells at 100 uM incubated for 150 mins by Griess assay; type: functional, cell-based; method in brief: as §3
HCT-8 [7] = assay: Induction of nitric oxide release in 5-FU resistant human HCT8 cells at 100 uM incubated for 150 mins by Griess assay; type: functional, cell-based; method in brief: as §3

SMILES | IC50 [1] [nM] | inhibition of growth at 1 µM [2] [%] | IC50 [3] [nM] | IC50 [4] [nM] | inhibition of growth at 1 µM [5] [%] | Activity (HCT-8 [6]) | Activity (CCD-841CoN) | Activity (HCT-8 [7])
CC1(C)CC[C@]2(C(=O)N3CCC[C@H]3C(=O)OCC#CCOc3no[n+]([O-])c3S(=O)(=O)c3ccccc3)CC[C@]3(C)[C@H](C(=O)C=C4[C@@]5(C)C=C(C#N)C(=O)C(C)(C)[C@@H]5CC[C@]43C)[C@@H]2C1 | 343 | > 90 | 441 | 1420 | > 90 | – | – | –
CC1(C)CC[C@]2(C(=O)NCC(=O)OCCOCCOc3no[n+]([O-])c3S(=O)(=O)c3ccccc3)CC[C@]3(C)[C@H](C(=O)C=C4[C@@]5(C)C=C(C#N)C(=O)C(C)(C)[C@@H]5CC[C@]43C)[C@@H]2C1 | 562 | > 90 | 872 | 3130 | > 90 | – | – | –
O=c1[nH]cc(F)c(=O)[nH]1 [FLUOROURACIL] | 36600 | – | 910 | – | – | – | – | –
C[C@@H](NC(=O)[C@]12CCC(C)(C)C[C@H]1[C@H]1C(=O)C=C3[C@@]4(C)C=C(C#N)C(=O)C(C)(C)[C@@H]4CC[C@@]3(C)[C@]1(C)CC2)C(=O)OCC#CCOc1no[n+]([O-])c1S(=O)(=O)c1ccccc1 | 276 | > 90 | 370 | 958 | > 90 | Active | inactive | Active
CC1(C)CC[C@]2(C(=O)N3CCC[C@H]3C(=O)OCCCCOc3no[n+]([O-])c3S(=O)(=O)c3ccccc3)CC[C@]3(C)[C@H](C(=O)C=C4[C@@]5(C)C=C(C#N)C(=O)C(C)(C)[C@@H]5CC[C@]43C)[C@@H]2C1 | – | – | – | – | – | inactive | inactive | inactive
CC1(C)CC[C@]2(C(=O)NCCC(=O)OCC#CCOc3no[n+]([O-])c3S(=O)(=O)c3ccccc3)CC[C@]3(C)[C@H](C(=O)C=C4[C@@]5(C)C=C(C#N)C(=O)C(C)(C)[C@@H]5CC[C@]43C)[C@@H]2C1 | 462 | > 90 | 379 | 1470 | > 90 | – | – | –
O=S(=O)(c1ccccc1)c1c(OCC#CCO)no[n+]1[O-] | 36600 | – | 33500 | – | – | – | – | –
CC1(C)CC[C@]2(C(=O)NCC(=O)O)CC[C@]3(C)[C@H](C(=O)C=C4[C@@]5(C)C=C(C#N)C(=O)C(C)(C)[C@@H]5CC[C@]43C)[C@@H]2C1 | 2260 | – | 3190 | – | – | inactive | – | inactive
CC1(C)CC[C@]2(C(=O)N3CCC[C@H]3C(=O)OCCCOc3no[n+]([O-])c3S(=O)(=O)c3ccccc3)CC[C@]3(C)[C@H](C(=O)C=C4[C@@]5(C)C=C(C#N)C(=O)C(C)(C)[C@@H]5CC[C@]43C)[C@@H]2C1 | – | – | – | – | – | inactive | inactive | inactive
CC1(C)CC[C@]2(C(=O)NCCCC(=O)OCC#CCOc3no[n+]([O-])c3S(=O)(=O)c3ccccc3)CC[C@]3(C)[C@H](C(=O)C=C4[C@@]5(C)C=C(C#N)C(=O)C(C)(C)[C@@H]5CC[C@]43C)[C@@H]2C1 | 381 | > 90 | 504 | 1700 | > 90 | – | – | –
CC1(C)CC[C@]2(C(=O)NCC(=O)OCCCOc3no[n+]([O-])c3S(=O)(=O)c3ccccc3)CC[C@]3(C)[C@H](C(=O)C=C4[C@@]5(C)C=C(C#N)C(=O)C(C)(C)[C@@H]5CC[C@]43C)[C@@H]2C1 | 380 | > 90 | 550 | 1720 | > 90 | – | – | –
CC1(C)CC[C@]2(C(=O)N3CCC[C@H]3C(=O)OCCCCCCOc3no[n+]([O-])c3S(=O)(=O)c3ccccc3)CC[C@]3(C)[C@H](C(=O)C=C4[C@@]5(C)C=C(C#N)C(=O)C(C)(C)[C@@H]5CC[C@]43C)[C@@H]2C1 | – | – | – | – | – | inactive | inactive | inactive
CC1(C)CC[C@]2(C(=O)NCC(=O)OCCCCOc3no[n+]([O-])c3S(=O)(=O)c3ccccc3)CC[C@]3(C)[C@H](C(=O)C=C4[C@@]5(C)C=C(C#N)C(=O)C(C)(C)[C@@H]5CC[C@]43C)[C@@H]2C1 | 315 | > 90 | 383 | 1120 | > 90 | – | – | –
CC1(C)CC[C@]2(C(=O)NCC(=O)OCCCCCCOc3no[n+]([O-])c3S(=O)(=O)c3ccccc3)CC[C@]3(C)[C@H](C(=O)C=C4[C@@]5(C)C=C(C#N)C(=O)C(C)(C)[C@@H]5CC[C@]43C)[C@@H]2C1 | 339 | > 90 | 356 | 1420 | > 90 | – | – | –
